A selection: hits, their analogues and other compounds. The true share with any hit is near 4.6%.
TAAR1 antagonist = antagonists of human TAAR1 | inhibition, % at 3 µM | CHO RD-HGA16 TAAR1, Fluo-8 calcium fluorescence, antagonist | Q96RJ0 | actives 1.5% (n = 360,000);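 active = inhibition above a per-plate cutoff, the mean inhibition of test compounds on that plate plus 3 SD, cut at about 49% in these data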;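 note: 0% = DMSO plus EC80 beta-PEA response and 100% = DMSO alone without agonist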
Target sequence (Q96RJ0 whole entry, looked up): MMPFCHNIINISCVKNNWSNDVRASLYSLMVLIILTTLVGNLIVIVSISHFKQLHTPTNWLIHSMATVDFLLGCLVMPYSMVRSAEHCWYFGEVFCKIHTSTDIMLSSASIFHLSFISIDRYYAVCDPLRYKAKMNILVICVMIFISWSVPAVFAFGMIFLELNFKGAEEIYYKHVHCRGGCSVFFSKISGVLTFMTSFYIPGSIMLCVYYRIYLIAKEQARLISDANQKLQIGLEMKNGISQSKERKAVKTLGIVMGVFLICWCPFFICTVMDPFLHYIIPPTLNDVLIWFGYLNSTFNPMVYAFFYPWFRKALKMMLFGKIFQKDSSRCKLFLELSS
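System: RD-HGA16 CHO cells with stable hTAAR1 and Gα16 | Probe or stimulus: EC80 β-phenethylamine stimulus | Dosing: 3 µM, single point | Times: Dye loading 75 min at 37 °C, then 30 min room temperature | Measured by: Fluo-8 calcium-sensitive fluorescence | Read-out basis: % inhibition of agonist calcium response | Replicates: n of 1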
OX1R antag-1 = antagonists of human orexin 1 receptor; CHO/OX1R cells, Fluo-8 calcium fluorescence, orexin A; O43613; AID 434989; actives 0.43% (n = 330,000); inhibition, % at 5 µM;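 active = inhibition above its plate's threshold, mean inhibition of all tested compounds on the plate plus 3 SD, cut at about 37% in these data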;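 note: 0% = orexin A challenge wells and 100% = SB-334867-A antagonist wells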
TAAR1 agonist = agonists of human TAAR1 | CHO RD-HGA16 TAAR1, Fluo-8 calcium fluorescence; vehicle wells 0%, saturating PEA agonist 100% | Q96RJ0 | AID 624467 | actives 0.99% (n = 360,000) | activation, % at 3 µM;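 active = activation above the mean activation of all test compounds in the run plus 3 SD, cut at about 38% in these data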
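Test system: RD-HGA16 (CHO) cells co-expressing Gα16 and hTAAR1; dosing: one-point dosing at 3 µM (nominal); timing: 17-24 h seeding, 75 min 37 °C dye, 30 min RT; signal: kinetic Fluo-8 calcium fluorescence; read-out basis: % activation relative to PEA EC100 response; controls: DMSO and PEA EC100; replicates: n 1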
OX1R antag-2 = antagonists of human orexin 1 receptor (OX1R); O43613; inhibition, % at 6.6 µM; OX1R-expressing cells, FRET antagonist read-out; actives 1.8% (n = 330,000); AID 485270; in the data active = inhibition mostly above about 38%, no sharp cut-off; inactive = mostly below about 40%;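 note: 0% = agonist challenge alone and 100% = reference antagonist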
CHO parental Ca = counter-screen for OX1R antagonists: effect in parental CHO cells. parental CHO-K1, ATP-induced calcium, Fluo-8 fluorescence. inhibition, % at 5.6 µM. actives 0.63% (n = 330,000);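 active = inhibition above that plate's mean sample inhibition plus 3 SD, cut at about 26% in these data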;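 note: 0% = ATP-challenged DMSO wells and 100% = DMSO wells without ATP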
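Material: Parental CHO cells | Reagent: ATP | Compound dosing: Single nominal dose of 5.6 µM per compound | Detection: Intracellular calcium via Fluo-8 no-wash fluorescent dye | Read-out: % inhibition of ATP-induced calcium mobilization | Benchmarks: Low control ATP plus DMSO, high control DMSO only | Replicates: Singlicate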
GPR7 antagonist = antagonists of human GPR7 (neuropeptides B/W receptor 1) | actives 1.1% (n = 290,000) | AID 1861 | inhibition, % at 4.4 µM | GPR7-expressing cells, fluorescence antagonist assay; in the data active = inhibition above about 16%, passing the limit was not always enough;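 note: cells stimulated with the agonist NPW; 0% = agonist with vehicle and 100% = vehicle without agonist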
Target sequence (P48145 whole entry, looked up): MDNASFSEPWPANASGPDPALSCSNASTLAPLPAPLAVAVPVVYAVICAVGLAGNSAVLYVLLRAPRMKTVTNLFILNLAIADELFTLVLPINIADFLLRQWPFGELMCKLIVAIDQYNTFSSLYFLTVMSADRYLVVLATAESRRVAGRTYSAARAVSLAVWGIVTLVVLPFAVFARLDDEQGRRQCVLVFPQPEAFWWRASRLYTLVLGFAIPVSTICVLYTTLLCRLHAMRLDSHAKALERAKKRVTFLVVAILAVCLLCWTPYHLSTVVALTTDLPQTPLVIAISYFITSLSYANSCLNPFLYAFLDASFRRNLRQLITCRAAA
OX1R Fluo8 conf = OX1R (human) antagonism, confirmed | AID 492963 | actives 38% (n = 1,100) | CHO/OX1R cells, orexin A calcium Fluo-8 fluorescence | shares compounds with OX1R antag-1 | inhibition, % at 5 µM; in the data active = inhibition above about 29%;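 note: 0% = agonist challenge alone and 100% = reference antagonist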
CHO Ca counter = signal in parental CHO cells, OX1R antagonist counter-screen. shares compounds with OX1R antag-1. parental CHO-K1, ATP-induced calcium, Fluo-8 fluorescence. inhibition, % at 5.6 µM. actives 9.3% (n = 1,100). AID 492965;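 active = inhibition above a per-plate limit, the mean inhibition of that plate's test compounds plus 3 SD, cut at about 25% in these data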;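 note: 0% = ATP challenge with DMSO and 100% = DMSO without ATP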
Starred values were filed as active, the others as inactive; · = not tested or not shown.

SMILES	TAAR1 antagonist	OX1R antag-1	TAAR1 agonist	OX1R antag-2	CHO parental Ca	GPR7 antagonist	OX1R Fluo8 conf	CHO Ca counter
Cc1ccc(S(=O)(=O)NC(=O)C2(C)CCN2C(=O)CCc2ccc(Cl)cc2Cl)nc1 (centres undefined)	0	·	1	·	·	·	·	·
CSc1ccc(CN(C)C(=O)c2cccc(S(=O)(=O)NCc3ccccc3)c2)cc1	40	40*	5	50	14	8	27	5
Clc1cccc(CNc2nnnn2-c2ccccc2)c1	31	45*	10	65	24	7	16	10
CCCCNc1ccc(C(F)(F)F)cc1S(=O)(=O)NCCc1ccc(F)cc1	50*	47	0	8	12	·	-7	-9
Cc1ccnc(SCCn2c(N3CCCCC3)nc3c2c(=O)[nH]c(=O)n3C)n1	·	·	·	·	·	1	·	·
CCN1CCN(Cc2ccc(NC(=O)c3cc(NC(=O)c4ccno4)cc(OC)c3)cc2C(F)(F)F)CC1	14	-17	7	15	-6	·	·	·
O=C(Nc1cccc(Cl)c1)Nc1nc(-c2ccc(Cl)cc2)cs1	18	29	17	18	19	5	2	60*
CCCCCCCCCCCCCC(=O)NO	-12	·	2	·	·	·	·	·
COc1ccccc1CNC(=O)COC(=O)c1n[nH]c2ccccc12	20	13	5	24	-26	6	·	·
Cc1ccc(C)c(NC(=O)N2CCCCCC2)c1	-29	-23	2	2	-5	-21	·	·
CC(=O)c1c(C)[nH]c(C(=O)CSc2nc3ccccc3c(=O)n2CCCO)c1C	39	28	8	1	-11	-7	14	-3
O=C(CCCCCCCC(=O)c1ccccc1)c1ccccc1	20	-22	2	20	-10	7	·	·
NC(=O)c1ccc(N2CCN(c3ccccc3F)CC2)c([N+](=O)[O-])c1	2	24	4	28	20	2	7	22
CC1=NC2=CC=CC3=NC(C(Cl)(Cl)Cl)=NC(=N1)N23	-10	·	2	·	·	·	·	·
CC(=O)N(c1ccccc1C)C1CCCC1	-3	-15	1	17	-12	-19	·	·
Clc1ccc(-c2cc3nc(NCc4cccc(Cl)c4)ccn3n2)cc1	-36	·	2	·	·	·	·	·
COC(=O)c1cc2c(c3c4cc(C)ccc4n(S(=O)(=O)c4ccc(C)cc4)c13)C(=O)N(Cc1ccc(C(F)(F)F)cc1)C2	-16	·	0	·	·	·	·	·
C=CCCN1[C@@H](Cc2ccccc2)COc2ccccc2S1(=O)=O	19	·	0	·	·	·	·	·
O=C(c1ccc(S(=O)(=O)Nc2ccc(F)cc2)cc1)N1CCN(c2ccccn2)CC1	29	34	34	52	16	5	49*	14
CCCN1Cc2cccc(C(=O)NC(CC(=O)OCC)c3ccc(OC(C)C)cc3)c2C1=O (centres undefined)	16	-12	1	30	-17	-20	·	·
CCCCOC(=O)c1ccc(NC(=O)c2ccccc2OC)cc1	12	2	1	47	-6	-1	·	·
COc1ccc(N2CCN(C(=O)CSc3ccc([N+](=O)[O-])cc3)CC2)cc1	23	32	4	12	-12	2	21	7
CCc1noc(C)c1C(=O)Oc1ccc(N(C)S(=O)(=O)c2ccc(C)cc2)cc1	·	55*	·	9	8	·	5	5
CC(C)C[C@H]1COc2cc(Br)ccc2S(=O)(=O)N1Cc1cccc(Cl)c1	-30	·	0	·	·	·	·	·
O=C(Nc1nccs1)c1ccc2ccccc2c1	13	-25	11	7	-26	-5	·	·
SMILES	TAAR1 antagonist	OX1R antag-1	TAAR1 agonist	OX1R antag-2	CHO parental Ca	GPR7 antagonist	OX1R Fluo8 conf	CHO Ca counter
CC(C)N(C(=O)c1nn(C)c2c1CSc1ccccc1-2)C1CCCCC1	-7	-30	-2	4	-15	-12	·	·
CC1CCC(NC(=O)C2CCC(CNS(=O)(=O)c3ccc4c(c3)C(C)(C)C(=O)N4C)CC2)CC1 (centres undefined)	3	·	0	·	·	·	·	·
COC(=O)N/N=C/c1ccccc1OCc1ccccc1	14	-16	-1	17	-5	-7	·	·
Cc1cc(Cl)ccc1NC(=S)NCc1ccc(Cl)cc1	29	28	16	40	11	10	-4	5
Cc1nnc(NC(=O)CSc2nc3ccccc3o2)s1	2	-15	8	-5	2	0	·	·
CC(=O)C1=CCC(c2ccccc2)N(S(=O)(=O)c2ccccc2C)C1 (centres undefined)	1	·	2	·	·	·	·	·
CC(Oc1ccc2c3c(c(=O)oc2c1)CCCC3)C(=O)NCc1ccccn1 (centres undefined)	1	54*	0	20	-26	-8	-11	-14
CCN1C(=O)[C@H]2[C@@H](c3ccc(OC)cc3)N[C@]3(CCCN(Cc4ccc(OC)cc4)C3=O)[C@H]2C1=O	-2	·	2	·	·	·	·	·
CN1CCN(C2=Cc3ccccc3Sc3cc(F)ccc32)CC1	1	-5	33	13	5	0	·	·
COC(=O)C1=C(C)N(Cc2ccccc2C(F)(F)F)C(=NCc2ccc3c(c2)OCO3)NC1c1ccccc1C(F)(F)F (centres undefined)	-50	·	1	·	·	·	·	·
Cc1cc(NS(=O)(=O)c2ccc(NC(=O)CN3C(=O)NC(C)(c4ccccc4)C3=O)cc2)nc(C)n1 (centres undefined)	-12	26	2	21	-4	·	4	1
Cc1cccc(N2CCN(C(=O)C3CCN(c4ncnc5c4nc4n5CCCCC4)CC3)CC2C)c1 (centres undefined)	49*	37	13	13	3	0	1	-7
COc1ccc(C)cc1NC(=O)CSc1nnc(COc2ccccc2)n1Cc1ccco1	1	43	4	23	14	3	-17	-14
CC(C)(C)OC(=O)CNC(=O)c1[nH]cnc1C(=O)NCCCCCN	-3	-7	19	11	0	·	·	·
Cc1cc(Nc2ccccc2)nc(-c2ccccc2O)n1	16	-6	17	27	-18	-12	·	·
COc1ccc(C2CC(=O)C(c3cccc(F)c3)=CN2Cc2ccccc2)cc1 (centres undefined)	23	·	1	·	·	·	·	·
CCN(CC)c1ccc2c(c1)OC(N)=C(C#N)C2c1cccnc1 (centres undefined)	-7	29	64*	16	20	9	8	10

Compound activity as filed in PubChem.
